From ChEMBL document CHEMBL4364301 (Eur J Med Chem, 2019)

How the values were obtained:
LNCaP = test: Antiproliferative activity against human LNCAP cells assessed as reduction in cell growth incubated for 96 hrs by propidium iodide based 2D monolayer assay; type: functional
How it was run: (§1)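 After 24 h recovery, compound in medium or medium alone (control wells) was added at 10 half-log concentrations from 0.0032 to 100 µM, in triplicate, with at most 0.3% DMSO. After 96 h, wells were PBS-washed, stained with 7 µg/ml PI and 0.1% Triton X-100, and fluorescence read at 530/620 nm. IC50 came from a 4-parameter fit, geometric mean.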

[1] = biological target: Voltage-gated inwardly rectifying potassium channel KCNH2 (Homo sapiens, UniProt Q12809); test: Inhibition of human ERG expressed in CHO cells by whole-cell voltage-clamp analysis; type: cell-based
Voltage-gated inwardly rectifying potassium channel KCNH2, sequence (Q12809 whole entry): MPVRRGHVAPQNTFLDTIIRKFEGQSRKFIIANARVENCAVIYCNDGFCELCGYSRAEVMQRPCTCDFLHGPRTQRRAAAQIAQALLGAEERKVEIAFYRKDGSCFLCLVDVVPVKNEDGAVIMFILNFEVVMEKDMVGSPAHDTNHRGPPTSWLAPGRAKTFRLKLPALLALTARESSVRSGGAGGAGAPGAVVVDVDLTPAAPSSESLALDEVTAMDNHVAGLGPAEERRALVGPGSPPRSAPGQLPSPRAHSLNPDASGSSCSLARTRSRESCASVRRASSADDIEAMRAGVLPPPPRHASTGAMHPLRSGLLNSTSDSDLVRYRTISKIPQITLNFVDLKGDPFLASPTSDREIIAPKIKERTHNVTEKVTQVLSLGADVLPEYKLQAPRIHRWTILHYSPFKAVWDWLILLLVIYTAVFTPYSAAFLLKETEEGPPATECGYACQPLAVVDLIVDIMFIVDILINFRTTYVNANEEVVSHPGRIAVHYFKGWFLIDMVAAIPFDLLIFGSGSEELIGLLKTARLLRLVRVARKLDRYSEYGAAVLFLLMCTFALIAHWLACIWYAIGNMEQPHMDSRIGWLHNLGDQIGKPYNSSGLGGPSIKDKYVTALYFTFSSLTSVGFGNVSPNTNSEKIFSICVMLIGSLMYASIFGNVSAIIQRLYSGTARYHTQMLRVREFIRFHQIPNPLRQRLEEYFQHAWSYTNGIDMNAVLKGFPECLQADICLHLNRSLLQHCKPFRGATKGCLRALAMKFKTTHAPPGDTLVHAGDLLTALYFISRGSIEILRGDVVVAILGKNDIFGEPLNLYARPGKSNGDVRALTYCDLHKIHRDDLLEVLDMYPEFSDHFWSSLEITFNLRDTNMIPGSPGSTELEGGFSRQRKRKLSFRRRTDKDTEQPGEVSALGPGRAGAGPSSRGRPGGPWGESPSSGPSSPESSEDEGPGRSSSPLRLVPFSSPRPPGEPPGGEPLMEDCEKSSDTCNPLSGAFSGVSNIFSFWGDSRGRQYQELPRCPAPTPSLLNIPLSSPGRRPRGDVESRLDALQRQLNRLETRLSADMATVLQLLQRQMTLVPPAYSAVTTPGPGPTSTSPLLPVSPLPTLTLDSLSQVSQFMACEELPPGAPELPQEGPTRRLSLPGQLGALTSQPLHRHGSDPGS
How it was run: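 CHO cells expressing hERG were held in Dulbecco's PBS with Ca/Mg, pH 7–7.2, at room temperature. Tail currents were recorded by automated whole-cell voltage clamp after 300 s exposure. […] Quinidine served as positive control and 0.25% DMSO buffer as negative control.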

[2] = Metabolic stability in liver microsomes (unknown origin) assessed as half life at 3 uM measured upto 45 mins in presence of NADPH by LC-MS/MS analysis; type: ADME, Microsome
How it was run: (§2)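 Pooled liver microsomes at 0.5 mg/mL protein in 0.1 M phosphate buffer pH 7.4 were incubated with 3 μM compound (0.25% DMSO) at 37 °C. Reactions were started with 1 mM NADPH and sampled at 0, 5, 15, 30 and 45 min. A minus-NADPH control ran for 45 min. Reactions were quenched in methanol and analysed by LC-MS/MS to give CLint and t1/2.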

CWR22R = test: Antiproliferative activity against human 22Rv1 cells assessed as reduction in cell growth incubated for 96 hrs by propidium iodide based 2D monolayer assay; type: functional; how it was run: as §1
VCaP = test: Antiproliferative activity against human VCaP cells assessed as reduction in cell growth incubated for 96 hrs by propidium iodide based 2D monolayer assay; type: functional
How it was run: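 VCaP cells in RPMI 1640 with 10% FCS at 37 °C, 5% CO2, seeded 4,000–20,000 cells/well and left 24 h before dosing. Compounds from DMSO stocks were diluted in half-log steps in medium, 10 concentrations 0.0032–100 μM, triplicate wells, max 0.3% DMSO. After 96 h, cells were washed, stained with 7 μg/ml propidium iodide plus 0.1% Triton X-100 for 1–2 h at room temperature, and fluorescence read at ex 530/em 620 nm.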

DU-145 = test: Antiproliferative activity against human DU145 cells assessed as reduction in cell growth incubated for 96 hrs by propidium iodide based 2D monolayer assay; type: functional; how it was run: as §1
[3] = Protein binding in human plasma; type: ADME, cell-free; details: read-out: PPB (converted)
[4] = Metabolic stability in liver microsomes (unknown origin) assessed as intrinsic clearance per mg of protein at 3 uM measured upto 45 mins in presence of NADPH by LC-MS/MS analysis; type: ADME, Microsome; details: read-out: CLH; how it was run: as §2

## C[C@](O)(CS(=O)(=O)c1ccc(F)cc1)C(=O)Nc1ccc(C#N)c(C(F)(F)F)c1 [(R)-BICALUTAMIDE]
LNCaP
  Activity: Dose-dependent effect
[1]
  IC50: > 25 µM
[2]
  half-life at 3 µM: 3.57 h
CWR22R
  Activity: Dose-dependent effect
VCaP
  Activity: Dose-dependent effect
  IC50: 51.6 µM
DU-145
  Activity: Dose-dependent effect
DU-145; DU-145, 96 h
  IC50: 45.4 µM
[3]
  fraction unbound: 0.02
[4]
  microsomal CLint at 3 µM: 6.48 µL/min/mg
